Source: PubChem
An excerpt weighted towards active compounds, which were near 3.7% of everything screened.
KCNQ1 pot = potentiates or activates the human KCNQ1 potassium channel. B-score at 10 µM. 310,000 tested, 0.35% active. CHO-K1 KCNQ1, thallium flux FluxOR fluorescence; active compounds read high. P51787;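 active = fluorescence ratio B-score, a plate-corrected score, at least three library SD, with initial intensity B-score within 5 SD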
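Medium – assay buffer, equal DMSO in all wells · Material – CHO-K1 cell line with stable KCNQ1 potassium channel expression · Signal – kinetic FluxOR thallium fluorescence, 10-s 1-Hz baseline, 110-s post-stimulus read · Compound – single concentration per compound, DMSO matched to controls · Schedule – 37 °C overnight plating, 90-min dark dye load, 20-min compound pretreatment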
hERG rescue = hERG (human) protection from proarrhythmic block; CHO-hERG, FluxOR thallium flux, dofetilide IC70 present; activation (rescue from dofetilide block), less the hit threshold, % at 10 µM; 310,000 tested, 0.51% active;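 active = activation above the mean of controls blocked by dofetilide plus 5 SD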;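 also: thallium influx through hERG after potassium depolarization seen as dye fluorescence rise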
KCNK3 block = human KCNK3 channel inhibition, primary screen; O14649; CHO-KCNK3 thallium flux, FluxOR fluorescence; active compounds read low; B-score at 10 µM; 340,000 tested, 0.84% active;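 active = B-score under library mean minus 4 SD, starting fluorescence ratio at most library mean plus 5 SD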;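 also: more negative B-score means stronger inhibition of thallium flux through KCNK3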
Target sequence (O14649 whole entry, looked up): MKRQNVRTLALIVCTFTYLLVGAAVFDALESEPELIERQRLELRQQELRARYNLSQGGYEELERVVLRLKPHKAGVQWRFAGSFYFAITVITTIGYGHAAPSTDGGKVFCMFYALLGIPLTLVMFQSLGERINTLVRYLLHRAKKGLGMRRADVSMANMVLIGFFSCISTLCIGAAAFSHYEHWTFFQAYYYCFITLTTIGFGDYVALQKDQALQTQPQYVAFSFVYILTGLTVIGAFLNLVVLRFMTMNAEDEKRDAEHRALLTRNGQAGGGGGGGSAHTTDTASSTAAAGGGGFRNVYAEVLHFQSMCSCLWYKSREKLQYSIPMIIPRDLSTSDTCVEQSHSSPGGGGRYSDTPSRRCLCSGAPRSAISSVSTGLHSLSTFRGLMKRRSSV
KCNQ1 inh = human KCNQ1 channel inhibition | CHO-K1 KCNQ1, FluxOR thallium flux fluorescence; active compounds read high | B-score at 10 µM | 310,000 tested, 1.3% active;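 active = compounds whose thallium flux B-score, printed positive for inhibition, exceeds three library SD while starting fluorescence stays within three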;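 also: channel opened by potassium depolarization with thallium stimulus after 20 min compound exposure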
KCNK9 block = blocks the human KCNK9 two-pore domain potassium channel; HEK293 KCNK9, FluxOR thallium flux fluorescence; active compounds read low; B-score at 10 µM; 310,000 tested, 1.2% active; AID 488922;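 active = ratio B-score over 3 SD below the library mean, with starting fluorescence within 5 SD of its mean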;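 also: negative B-score means less thallium flux so channel inhibition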
Kir21 block = inhibitors of mouse Kir2.1 inward-rectifier potassium channel; P35561; AID 1672; HEK293-Kir2.1, FluxOR thallium flux fluorescence; active compounds read low; B-score at 10 µM; 310,000 tested, 0.85% active;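 active = fluorescence ratio B-score at or below minus 3 SD of library scores, with starting-brightness B-score within 2 SD, cut at about -4.2 in these data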;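 also: channel flux triggered by added potassium and thallium sulfate stimulus; B-score of peak minus minimum fluorescence over baseline after thallium stimulus; more negative B-score means stronger Kir2.1 block with less thallium influx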
* hit, by the source's call; i = inactive; x = not tested or not shown.

SMILES	KCNQ1 pot	hERG rescue	KCNK3 block	KCNQ1 inh	KCNK9 block	Kir21 block
COc1ccccc1OCC(=O)NNC(=O)C1CCN(c2ncnc3sc(C)c(C)c23)CC1	x	x	i	x	x	x
Cc1sc2nc(CN3CCOCC3)[nH]c(=S)c2c1C	43*	52.5*	i	i	i	-0.03
CC1CCN(CCCNC(=O)c2nn(C)c3c2CS(=O)(=O)c2ccccc2-3)CC1	i	-5.1	i	i	i	-0.92
Cc1ccc(C)c(Oc2cc(NC(=O)CCCn3nc(C)c([N+](=O)[O-])c3C)cc([N+](=O)[O-])c2)c1	i	-0.7	i	i	-7.74*	0.8
CCC(C)c1ccc(NC(=O)c2[nH]c(C)c(C(C)=O)c2C)cc1 (centres undefined)	i	-5.4	i	i	i	-0.43
CC(C)(C)OC(=O)N1CCC[C@H]1c1nnc(SCc2c(Cl)cccc2Cl)o1	i	-15.7	i	i	i	-3.18
COc1ccc(N2CCN(c3cc(C)c4ccc(C)cc4n3)CC2)cc1	i	-13.6	i	i	i	-0.42
CCCCn1c2c(c(=N)c3c1CCC3)CCC2	x	x	i	x	x	x
CCCCNC(=O)c1cc2nc3c(c(C(F)(F)F)n2n1)CCc1ccccc1-3	i	-1.0	i	i	i	-0.46
CCOc1ccccc1NC(=S)NC(=O)c1ccco1	11*	1.0	i	i	i	-0.24
N#CC1=C(N)n2c(s/c(=C\c3ccco3)c2=O)=C(C#N)C1c1ccco1 (centres undefined)	i	-6.7	i	i	i	-0.55
O=C(CSc1nc2cc(Cl)ccc2s1)c1cc2ccccc2o1	21*	-2.1	i	i	i	0.15
O=C(NC(=S)Nc1nc(-c2ccccc2)cs1)c1cccs1	17*	17.2*	i	i	i	-0.09
COc1ccc(C(=O)/C(C#N)=N/Nc2ccc([N+](=O)[O-])cc2)cc1	i	-10.1	i	6*	i	4.34
CC(=O)Nc1sc(NC(=O)c2ccccc2)nc1-c1cccs1	i	5.5*	i	i	i	0.73
Cc1ccc(S(=O)(=O)Nc2cncnc2NS(=O)(=O)c2ccc(C)cc2)cc1	x	x	i	x	x	x
Cn1nc(-c2ccc(Cl)cc2)nc2c(=O)n(C)c(=O)nc1-2	9*	-6.5	x	i	i	-1
Fc1ccccc1CNCc1ccc2c(c1)OCO2	i	-3.4	i	i	i	1.84
CCCCOC(=O)c1ccc(NC(=S)NC(=O)c2c(Cl)cnn2CC)cc1	75*	-0.4	i	i	i	0.46
CCCCCCOC(=O)C(C#N)c1nc2ccccc2nc1N1CCN(CC)CC1 (centres undefined)	i	-28.4	i	7*	i	1.19
Cc1cc(C)c[n+](CC(=O)c2c(C)cc(C)c([N+](=O)[O-])c2C)c1	i	-7.0	i	i	i	-0.67
Fc1ccc(-c2csc3ncnc(N4CCc5ccccc5C4)c23)cc1	i	-13.1	i	6*	-7.07*	0.37
CCOC(=O)N1CCc2cc(OC)c(OC)c3c2c1cc1cc(OC)c(OC)cc13	x	x	i	x	x	x
CCOc1ccc(NC(=S)NNC(=O)c2ccc(Br)cc2)cc1	i	-9.0	i	6*	i	0.05
CCOC(=O)Nc1ccc2c(c1)Nc1ccccc1S2	i	-7.3	i	i	-6.61*	1.21
SMILES	KCNQ1 pot	hERG rescue	KCNK3 block	KCNQ1 inh	KCNK9 block	Kir21 block
CCOC(=O)C1=C(C)Nc2sc(C(=O)c3ccc(OC)cc3)c(N)c2C1c1ccc(C(=O)OC)cc1 (centres undefined)	i	-9.7	i	i	-6.73*	-0.64
Cc1cccc(C(=O)NNC(=O)c2csc(N3CCOCC3)n2)c1C	i	-12.8	i	i	i	-0.02
CCOc1ccc(-n2c(-c3ccc(OC)cc3)c[n+]3c2CCCCC3)cc1	i	-24.9	i	7*	i	-2.9
CCOC(=O)C1=C(C)N(c2ccccc2)C(=O)/C1=C\c1ccc(O)c(OC)c1	i	-4.9	i	i	-6.76*	1.39
COc1ccc(C2c3ccc4ccccc4c3Oc3ncn(CCCO)c(=N)c32)cc1OC (centres undefined)	9*	-12.0	i	i	i	-1.38
Cc1ccc2nc(C)cc(C(=O)N3CCCC(N4CCN(c5ccccc5C)CC4)C3)c2c1 (centres undefined)	i	-7.1	i	i	i	-1.02
COc1cc(C(=O)c2nccc3cc(OC)c(OC)cc23)c([N+](=O)[O-])cc1OC	i	5.9*	i	i	i	1.69
O=C(/C=C/c1ccc([N+](=O)[O-])cc1)/C=C/c1ccco1	i	-5.4	i	8*	i	-5.77*
CC1(C(=O)N2CCN(c3ccc([N+](=O)[O-])cc3)CC2)CC1(Cl)Cl (centres undefined)	i	-9.1	i	i	i	-0.06
O=[N+]([O-])c1ccccc1OCCNCc1ccccc1	i	7.2*	i	i	i	-1.76
CC(On1c(-c2ccccc2)nc2ccc(Cl)cc21)C(=O)O (centres undefined)	i	-9.6	i	i	i	-0.39
CCOc1ccc(-n2c(-c3ccc(Br)cc3)c[n+]3c2CCCCC3)cc1	i	-22.6	i	8*	i	-4.03
C=CCNCCCOc1ccc(Cl)cc1C(C)(C)C	i	-19.9	i	i	i	-14.1*
COc1cccc(CC2(CO)CCCN(Cc3c(C)cc(C)cc3-n3cccn3)C2)c1 (centres undefined)	i	-25.7	i	i	i	-5.37*
Cc1cccc(CSc2nnc([C@@H]3CCCN3C(=O)OC(C)(C)C)o2)c1	i	-14.0	i	i	i	-6.02*
O=C(Oc1cccc2c(O)cccc12)c1ccccc1	i	-7.1	i	i	i	-5.42*
NC(=S)NN=C1CCSCC1	x	x	i	x	x	x
Cc1nnc(SCC(=O)Nc2cccc(S(=O)(=O)N(C)c3ccccc3)c2)s1	i	-13.7	i	6*	i	-2
OC(c1ccccc1)(C1CCCCC1)C(CN1CCOCC1)c1ccccc1 (centres undefined)	i	-13.2	i	6*	i	0.67
O=C(NC(=S)N(CCO)Cc1ccccc1)c1cc(Br)ccc1Cl	i	19.0*	i	i	i	-1.42
CCc1ccc(OCC(=O)O/N=C(\N)c2ccncc2)c(Br)c1	i	-6.0	i	i	i	-0.2
CC(=O)c1ccc(S(=O)(=O)N(C)C(C)CCc2ccco2)cc1 (centres undefined)	i	-2.0	i	i	i	-0.41
CN1CCN(Cc2ccc(Sc3ccc(Cl)cc3)c([N+](=O)[O-])c2)CC1	i	-17.1	i	i	i	-5.29*
Cc1cccc(CN2CCN(c3ncccn3)CC2)c1	i	1.8	i	i	i	-0.65
CCC(C)(C)n1nnnc1C(c1ccc2ncccc2c1)N1CCN(c2ccc(O)cc2)CC1 (centres undefined)	i	-11.2	i	i	i	1.26
